Measurements from ChEMBL document CHEMBL1795344, “Design, synthesis and antitumor evaluation of phenyl N-mustard-quinazoline conjugates” (Bioorg Med Chem, 2011).
Calls of active or inactive are those of the source. The calls are words filed in the database; no cut-off is given here.

Columns and labels:
Mus musculus [1] = assay: Toxicity in human MX1 cells xenografted athymic nude Swiss mouse assessed as body weight loss at 30 mg/kg, iv every two days for three times followed by 40 mg/kg, iv every two days for 5 times relative to control; type: organism-based; settings: in vivo
Nucleic Acid = assay: Induction of pEGFP-N1 plasmid DNA interstrand cross-linking at 1 to 20 uM by alkaline agarose gel shift assay; type: nucleic-acid assay
How it was run: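 pEGFP-N1 plasmid DNA (1500 ng) was incubated with compound (1, 10, 20 μM) in 3 mM NaCl/1 mM sodium phosphate pH 7.4/1 mM EDTA for 2 h at 37 °C. It was then BamHI-linearized, ethanol-precipitated and denatured in 0.5 N NaOH-10 mM EDTA. Samples were run on a 0.8% alkaline agarose gel at 4 °C, 18 V for 22 h, stained with ethidium bromide.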

CCRF-CEM [2] = assay: Cytotoxicity against human vinblastine-resistant CCRF-CEM cells after 72 hrs by XTT assay; type: functional, cell-based
How it was run: (§1)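 CCRF-CEM and its Taxol- and vinblastine-resistant sublines were incubated 72 h, then given phenazine methosulfate-XTT for 6 h at 37 °C. Absorbance was read at 450 and 630 nm. IC50 came from median-effect analysis of dose-effect data at six or seven concentrations.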

MX1 [3] = assay: Antitumor activity against human MX1 cells xenografted in athymic nude Swiss mouse assessed as tumor growth inhibition at 30 mg/kg, iv every two days for three times followed by 40 mg/kg, iv every two days for 5 times relative to control; type: functional; set-up: scale not given: the % may be the effect or the level left
Mus musculus [4] = assay: Toxicity in human MX1 cells xenografted athymic nude Swiss mouse assessed as mouse mortality at 30 mg/kg, iv every two days for three times followed by 40 mg/kg, iv every two days for 5 times; type: organism-based; settings: in vivo
CCRF-CEM [5] = assay: Cytotoxicity against human taxol-resistant CCRF-CEM cells after 72 hrs by XTT assay; type: functional, cell-based; how it was run: as §1
Mus musculus [6] = assay: Toxicity in human PC3 cells xenografted athymic nude Swiss mouse assessed as body weight loss at 55 mg/kg, iv every two days for six times relative to control; type: organism-based, PC-3; set-up: dose 55 mg/kg, route intravenous; settings: in vivo
PC-3 [7] = assay: Cytotoxicity against human PC3 cells after 72 hrs by Alamar blue assay; type: functional, cell-based; settings: PC-3, 72 h
How it was run: (§2)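 H1299 and PC3 cells were exposed 72 h, then given Alamar blue for 6 h at 37 °C. Absorbance was read at 570 and 600 nm. IC50 came from median-effect analysis of dose-effect data at six or seven concentrations.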

Mus musculus [8] = assay: Toxicity in human PC3 cells xenografted athymic nude Swiss mouse assessed as mouse mortality at 55 mg/kg, iv every two days for six times; type: organism-based, PC-3; set-up: dose 55 mg/kg, route intravenous; settings: in vivo
MX1 [9] = assay: Cytotoxicity against human MX1 cells after 72 hrs by SRB assay; type: functional, cell-based; settings: MX1, 72 h
How it was run: (§3)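 MX-1 and HCT-116 solid tumor cells were exposed 72 h, with growth read by SRB staining on a microplate spectrophotometer. IC50 came from median-effect analysis of dose-effect data at six or seven concentrations.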

HCT-116 = assay: Cytotoxicity against human HCT116 cells after 72 hrs by SRB assay; type: functional, cell-based; settings: HCT-116, 72 h; how it was run: as §3
CCRF-CEM [10] = assay: Ratio of IC50 for human taxol-resistant CCRF-CEM cells to IC50 for human CCRF-CEM cells; type: functional
PC-3 [11] = assay: Anticancer activity against human PC3 cells xenografted in athymic nude Swiss mouse assessed as tumor growth inhibition at 55 mg/kg, iv every two days for six times relative to control; type: functional; set-up: scale not given: the % may be the effect or the level left
[12] = Cytotoxicity against human H1299 cells after 72 hrs by Alamar blue assay; type: functional, cell-based; settings: NCI-H1299, 72 h; how it was run: as §2
CCRF-CEM [13] = assay: Cytotoxicity against human CCRF-CEM cells after 72 hrs by XTT assay; type: functional, cell-based; how it was run: as §1
CCRF-CEM [14] = assay: Ratio of IC50 for human vinblastine-resistant CCRF-CEM cells to IC50 for human CCRF-CEM cells; type: functional
Mus musculus [15] = assay: Toxicity in human MX1 cells xenografted athymic nude Swiss mouse assessed as body weight loss at 50 and 60 mg/kg, iv every two days for three times followed by 70 mg/kg, iv every two days for two times relative to control; type: organism-based; settings: in vivo
MX1 [16] = assay: Antitumor activity against human MX1 cells xenografted in athymic nude Swiss mouse assessed as tumor growth inhibition at 50 and 60 mg/kg, iv every two days for three times followed by 70 mg/kg, iv every two days for two times relative to control; type: functional; set-up: scale not given: the % may be the effect or the level left
Mus musculus [17] = assay: Toxicity in human MX1 cells xenografted athymic nude Swiss mouse assessed as mouse mortality at 50 and 60 mg/kg, iv every two days for three times followed by 70 mg/kg, iv every two days for two times; type: organism-based; settings: in vivo

Structure (SMILES) | Activity (Mus musculus [1]) [%] | Activity (Nucleic Acid) | IC50 (CCRF-CEM [2]) [nM] | Activity (MX1 [3]) [%] | Activity (Mus musculus [4]) | IC50 (CCRF-CEM [5]) [nM] | Activity (Mus musculus [6]) [%] | IC50 (PC-3 [7]) [nM] | Activity (Mus musculus [8]) | IC50 (MX1 [9]) [nM] | IC50 (HCT-116) [nM] | Ratio IC50 (CCRF-CEM [10]) | Activity (PC-3 [11]) [%] | IC50 [12] [nM] | IC50 (CCRF-CEM [13]) [nM] | Ratio IC50 (CCRF-CEM [14]) | Activity (Mus musculus [15]) [%] | Activity (MX1 [16]) [%] | Activity (Mus musculus [17])
O=C(Nc1ccc(N(CCCl)CCCl)cc1)Nc1ccc2ncnc(Nc3cccc(Cl)c3F)c2c1 | 6 | Active | 1040 | 52 | Non-toxic | 1550 | 6 | 6290 | Non-toxic | 4550 | 3840 | 2.07 | 69 | 5520 | 750 | 1.39 |  |  | 
O=C(Nc1ccc(N(CCCl)CCCl)cc1)Nc1ccc2ncnc(Nc3ccc(F)c(Cl)c3)c2c1 |  |  | 1140 |  |  | 1160 |  |  |  | 5380 | 3360 | 1.16 |  |  | 1000 | 1.14 | 5 | 72 | Non-toxic
